# According to ChEMBL document CHEMBL1681781, “Structure based design and syntheses of amino-1H-pyrazole amide derivatives as selective Raf kinase inhibitors in melanoma cells” (Bioorg Med Chem, 2011):
# Active and inactive are the calls of the source. The calls are words filed in the database; no cut-off is given here.
# How the values were obtained:
# [1] = (§1) Antiproliferative activity against human A375P cells assessed as growth inhibition after 24 hrs by MTT assay; format: functional
# Method in brief: (§2)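 A375P cells kept in DMEM with 10% FBS and 1% penicillin/streptomycin at 37 °C under 5% CO2. Cells lifted with 0.05% trypsin–0.02% EDTA, seeded at 5 × 10^3 cells/well and left 24 h before dosing. Test compounds given as a 3-fold serial dilution over 12 points. Viability read by MTT reduction, absorbance at 590 nm.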
# [2] = tested on: HS27; experiment: Antiproliferative activity against human HS27 cells assessed as growth inhibition after 24 hrs by MTT assay; format: functional; settings: HS27, 24 h
# [3] = tested on: A375P; experiment: as §1; format: functional; method in brief: as §2
# [4] = molecular target: Serine/threonine-protein kinase mTOR (Homo sapiens, UniProt P42345); experiment: inhibition of mTOR
# [5] = tested on: Serine/threonine-protein kinase B-raf (Homo sapiens), P15056 [V600E]; experiment: Inhibition of B-Raf V600E mutant
# [6] = molecular target: RAF proto-oncogene serine/threonine-protein kinase (Homo sapiens, UniProt P04049); experiment: Inhibition of C-Raf assessed as [33P]gamma-ATP incorporation into substrate after 40 mins by scintillation counting
# Method in brief: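 Human C-RAF (5–10 mU) in 25 mM Tris pH 7.5, 0.02 mM EGTA, 10 mM Mg acetate, with 0.66 mg/mL myelin basic protein as substrate and [γ-33P]ATP. Reaction started by adding the Mg-ATP mix and run 40 min at room temperature. Stopped with 3% phosphoric acid, spotted on P30 filtermat, washed in 75 mM phosphoric acid and methanol, then scintillation counted.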
# Chain of Serine/threonine-protein kinase B-raf (Homo sapiens), P15056 [V600E] (P15056 whole entry V600E): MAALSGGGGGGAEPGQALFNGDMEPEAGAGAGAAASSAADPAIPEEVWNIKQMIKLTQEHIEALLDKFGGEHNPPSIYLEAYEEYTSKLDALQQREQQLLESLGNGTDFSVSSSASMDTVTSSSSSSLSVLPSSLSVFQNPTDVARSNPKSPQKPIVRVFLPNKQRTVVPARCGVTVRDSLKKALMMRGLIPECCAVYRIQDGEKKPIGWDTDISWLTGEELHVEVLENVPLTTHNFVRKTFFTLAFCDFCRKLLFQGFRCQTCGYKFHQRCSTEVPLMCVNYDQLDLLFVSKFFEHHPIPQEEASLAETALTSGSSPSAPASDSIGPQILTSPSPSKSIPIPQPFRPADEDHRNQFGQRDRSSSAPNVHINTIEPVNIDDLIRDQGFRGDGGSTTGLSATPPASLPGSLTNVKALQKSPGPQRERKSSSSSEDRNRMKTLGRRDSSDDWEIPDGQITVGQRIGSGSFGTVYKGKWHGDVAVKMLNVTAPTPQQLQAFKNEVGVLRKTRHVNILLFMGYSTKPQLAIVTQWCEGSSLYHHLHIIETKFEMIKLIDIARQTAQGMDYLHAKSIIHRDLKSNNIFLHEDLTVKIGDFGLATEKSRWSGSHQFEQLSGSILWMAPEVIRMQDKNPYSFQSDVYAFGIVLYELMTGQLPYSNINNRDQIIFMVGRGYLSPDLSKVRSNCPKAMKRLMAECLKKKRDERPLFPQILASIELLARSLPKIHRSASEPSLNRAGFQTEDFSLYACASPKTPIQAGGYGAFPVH
# Chain of RAF proto-oncogene serine/threonine-protein kinase (P04049 whole entry): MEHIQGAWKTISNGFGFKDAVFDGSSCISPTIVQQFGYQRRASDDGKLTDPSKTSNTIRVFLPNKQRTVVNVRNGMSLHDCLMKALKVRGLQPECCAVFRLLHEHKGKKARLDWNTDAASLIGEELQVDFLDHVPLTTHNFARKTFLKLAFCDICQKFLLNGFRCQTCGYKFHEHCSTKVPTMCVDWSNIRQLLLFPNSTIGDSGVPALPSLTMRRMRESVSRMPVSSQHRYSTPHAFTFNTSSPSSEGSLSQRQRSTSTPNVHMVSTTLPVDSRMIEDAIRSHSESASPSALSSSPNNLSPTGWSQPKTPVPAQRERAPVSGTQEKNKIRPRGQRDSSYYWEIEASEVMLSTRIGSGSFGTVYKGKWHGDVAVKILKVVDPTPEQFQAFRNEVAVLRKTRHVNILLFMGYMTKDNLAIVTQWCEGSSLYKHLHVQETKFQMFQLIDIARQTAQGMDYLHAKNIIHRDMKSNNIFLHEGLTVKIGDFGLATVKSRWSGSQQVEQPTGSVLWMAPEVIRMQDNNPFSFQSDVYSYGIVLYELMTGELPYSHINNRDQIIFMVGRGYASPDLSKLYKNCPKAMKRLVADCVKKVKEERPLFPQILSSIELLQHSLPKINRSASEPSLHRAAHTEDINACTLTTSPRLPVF
GI50 [3],Compound,GI50 [1],GI50 [2],further results
–,COc1ccc(Cn2ncc(NC(=O)c3cc(NC(=O)Nc4cc(Cl)c(Cl)cc4Cl)ccc3C)c2N)cc1,11.4 µM,> 30 µM,–
inactive,COc1ccc(Cn2ncc(NC(=O)c3ccc(NC(=O)c4cnn(-c5ccccc5)c4C(F)(F)F)cc3C)c2N)cc1,–,> 30 µM,–
–,O=c1cc(N2CCOCC2)oc2c(-c3ccccc3)cccc12 [LY-294002],–,–,IC50 [4]: 3.02 µM
–,COc1ccc(Cn2ncc(NC(=O)c3cc(NC(=O)c4cnn(-c5ccc(Cl)cc5)c4C(F)(F)F)ccc3C)c2N)cc1,> 30 µM,> 30 µM,–
–,COc1ccc(Cn2ncc(NC(=O)c3cc(NC(=O)c4cc(N5CCN(C)CC5)cc(C(F)(F)F)c4)ccc3C)c2N)cc1,4.51 µM,> 30 µM,inhibition [5]: inactive; IC50 [6]: 0.24 µM
–,COc1ccc(Cn2ncc(NC(=O)c3ccc(NC(=O)c4cc(-c5ccc(Cl)cc5)on4)cc3C)c2N)cc1,24.9 µM,> 30 µM,–
inactive,COc1ccc(Cn2ncc(NC(=O)c3cc(NC(=O)c4ccc(-c5cc(C(F)(F)F)ccc5Cl)o4)ccc3C)c2N)cc1,–,> 30 µM,–
–,COc1ccc(Cn2ncc(NC(=O)c3cc(NC(=O)Nc4ccc(Cl)cc4)ccc3C)c2N)cc1,8.73 µM,> 30 µM,–
inactive,COc1ccc(Cn2ncc(NC(=O)c3cc(NC(=O)c4ncc(-c5ccncc5)s4)ccc3C)c2N)cc1,–,> 30 µM,–
–,COc1ccc(Cn2ncc(NC(=O)c3ccc(NC(=O)c4cc5ccccc5s4)cc3C)c2N)cc1,> 30 µM,> 30 µM,–
inactive,COc1ccc(Cn2ncc(NC(=O)c3cc(NC(=O)Nc4c(Cl)cccc4Cl)ccc3C)c2N)cc1,–,> 30 µM,–
inactive,COc1ccc(Cn2ncc(NC(=O)c3ccc(NC(=O)Nc4nccc(C(F)(F)F)n4)cc3C)c2N)cc1,–,> 30 µM,–
inactive,COc1ccc(Cn2ncc(NC(=O)c3cc(NC(=O)c4ccnc(Cl)c4)ccc3C)c2N)cc1,–,> 30 µM,–
–,COc1ccc(Cn2ncc(NC(=O)c3ccc(NC(=O)Nc4ccc(Cl)c(Cl)c4)cc3C)c2N)cc1,4.12 µM,> 30 µM,–
–,COc1ccc(Cn2ncc(NC(=O)c3ccc(NC(=O)Nc4ccc(Cl)c(C(F)(F)F)c4)cc3C)c2N)cc1,33.2 µM,> 30 µM,inhibition [5]: inactive; IC50 [6]: 8.32 µM
inactive,COc1ccc(Cn2ncc(NC(=O)c3ccc(NC(=O)Nc4ccc(Cl)cc4)cc3C)c2N)cc1,–,> 30 µM,–
–,COc1ccc(Cn2ncc(NC(=O)c3cc(NC(=O)c4ccc([N+](=O)[O-])c(C(F)(F)F)c4)ccc3C)c2N)cc1,27.9 µM,> 30 µM,–
inactive,COc1ccc(Cn2ncc(NC(=O)c3cc(NC(=O)Nc4cc(C)no4)ccc3C)c2N)cc1,–,> 30 µM,–

GI50 [3],Compound,GI50 [1],GI50 [2],further results
–,COc1ccc(Cn2ncc(NC(=O)c3cc(NC(=O)c4cc(-c5ccc(Cl)cc5)on4)ccc3C)c2N)cc1,1.39 µM,> 30 µM,–
inactive,COc1ccc(Cn2ncc(NC(=O)c3ccc(NC(=O)c4cc(C)on4)cc3C)c2N)cc1,–,> 30 µM,–
–,COc1ccc(Cn2ncc(NC(=O)c3cc(NC(=O)Nc4ccc(C(F)(F)F)cc4)ccc3C)c2N)cc1,> 30 µM,> 30 µM,–
inactive,COc1ccc(Cn2ncc(NC(=O)c3cc(NC(=O)Nc4ccc(C(F)(F)F)cc4C(F)(F)F)ccc3C)c2N)cc1,–,> 30 µM,–
–,Cc1ccc(NC(=O)Nc2ccc(Cl)c(C(F)(F)F)c2)cc1C(=O)Nc1cnn(Cc2ccccc2)c1N,15.9 µM,> 30 µM,–
–,COc1ccc(Cn2ncc(NC(=O)c3ccc(NC(=O)c4cc5ccccc5o4)cc3C)c2N)cc1,> 30 µM,> 30 µM,–
–,COc1ccc(Cn2ncc(NC(=O)c3ccc(NC(=O)Nc4cc(C(F)(F)F)ccc4N4CCOCC4)cc3C)c2N)cc1,> 100 µM,> 30 µM,–
–,COc1ccc(Cn2ncc(NC(=O)c3cc(NC(=O)Nc4cccc(Cl)c4)ccc3C)c2N)cc1,0.21 µM,> 30 µM,–
–,COc1ccc(Cn2ncc(NC(=O)c3ccc(NC(=O)Nc4cc(-n5cnc(C)c5)cc(C(F)(F)F)c4)cc3C)c2N)cc1,5.71 µM,> 30 µM,–
–,COc1ccc(Cn2ncc(NC(=O)c3cc(NC(=O)c4cccc(C(F)(F)F)c4)ccc3C)c2N)cc1,5.53 µM,> 30 µM,inhibition [5]: inactive; IC50 [6]: 0.0224 µM
–,COc1ccc(Cn2ncc(NC(=O)c3ccc(NC(=O)Nc4cccc(C(F)(F)F)c4)cc3C)c2N)cc1,> 30 µM,> 30 µM,–
inactive,COc1ccc(Cn2ncc(NC(=O)c3cc(NC(=O)NC4CCCCC4)ccc3C)c2N)cc1,–,> 30 µM,–
–,COc1ccc(Cn2ncc(NC(=O)c3ccc(NC(=O)Nc4cccc(Cl)c4)cc3C)c2N)cc1,36.5 µM,> 30 µM,–
–,COc1ccc(Cn2ncc(NC(=O)c3ccc(NC(=O)Nc4cc(N5CCOCC5)cc(C(F)(F)F)c4)cc3C)c2N)cc1,51.5 µM,> 30 µM,–
–,COc1ccc(Cn2ncc(NC(=O)c3cc(NC(=O)c4cc(-n5cnc(C)c5)cc(C(F)(F)F)c4)ccc3C)c2N)cc1,11.3 µM,> 30 µM,–
inactive,COc1ccc(Cn2ncc(NC(=O)c3ccc(NC(=O)c4cnccn4)cc3C)c2N)cc1,–,> 30 µM,–
–,CNC(=O)c1cc(Oc2ccc(NC(=O)Nc3ccc(Cl)c(C(F)(F)F)c3)cc2)ccn1 [SORAFENIB],5.58 µM,–,–
–,O=C1Nc2ccc(I)cc2C1=Cc1cc(Br)c(O)c(Br)c1,–,–,IC50 [5]: 0.00386 µM
